Results on nine compounds are retold here after ChEMBL document CHEMBL1128561, “Inhibition of uridine phosphorylase: synthesis and structure-activity relationships of aryl-substituted 5-benzyluracils and 1-[(2-hydroxyethoxy)methyl]-5-benzyluracils” (J Med Chem, 1995).

Experiment [1] deals with T1, Uridine phosphorylase 1 (Mus musculus, UniProt P52624). Description: Inhibition of uridine phosphorylase (UrdPase) from murine liver. Summed up:
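Murine liver UrdPase; uridine converted to uracil over 30 min at 37 °C, with enzyme set to give 10% conversion uninhibited. Stopped by 1 min at 100 °C. Uridine and uracil separated by TLC (chloroform:methanol:acetic acid 90:5:5).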

The target in experiment [2] is Uridine phosphorylase 1 (Mus musculus) (UniProt P52624). The experiment is described as follows: The compound was tested for inhibition of uridine phosphorylase (UrdPase) from murine liver at 5 uM of concentration.
Experiment [3] has the same target. The experiment is described as follows: The compound was tested for inhibition of uridine phosphorylase (UrdPase) from murine liver at 10 uM of concentration.
Experiment [4] has as its target T1, Uridine phosphorylase 1. The experiment is described as follows: The compound was tested for inhibition of uridine phosphorylase (UrdPase) from murine liver Value refers to activity for apparent Ki value.

T1 sequence (P52624 whole entry): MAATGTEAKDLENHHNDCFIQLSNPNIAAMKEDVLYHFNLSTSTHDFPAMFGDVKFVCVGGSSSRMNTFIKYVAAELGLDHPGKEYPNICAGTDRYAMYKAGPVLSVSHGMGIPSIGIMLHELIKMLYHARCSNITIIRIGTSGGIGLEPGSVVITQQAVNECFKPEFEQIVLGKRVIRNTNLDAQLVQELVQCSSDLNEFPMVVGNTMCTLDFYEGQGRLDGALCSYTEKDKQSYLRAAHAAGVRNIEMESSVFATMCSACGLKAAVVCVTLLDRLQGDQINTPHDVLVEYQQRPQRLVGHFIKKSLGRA
Sequence of Uridine phosphorylase 1 (Mus musculus) (P52624 whole entry, looked up): as the sequence (P52624 whole entry) above

As to `COc1ccc(Cc2cnc(O)nc2O)cc1`, in experiment [1], inhibition was half-maximal at 66.5 µM (IC50).
Regarding `Oc1ncc(Cc2cccc(OCc3ccccc3)c2)c(O)n1`, the inhibition (usually the percentage by which the read-out fell short of the control) in experiment [2] was 15%.
Consider `O=c1[nH]cc(Cc2ccc([N+](=O)[O-])cc2)c(=O)[nH]1`, for which half-maximal inhibition in experiment [1] (IC50) was put at 5.9 µM.
Turning to `CCCOc1cccc(Cc2cn(COCCO)c(=O)[nH]c2=O)c1`, the IC50 (usually the concentration needed to halve the response being measured) in experiment [1] worked out at 0.047 µM.
The compound `Oc1ncc(Cc2ccc(C(F)(F)F)cc2)c(O)n1` returned an inhibition in experiment [3] of 16%.
Consider `COc1cccc(Cc2cn(COCCO)c(=O)[nH]c2=O)c1`, for which, in experiment [4], the Ki stood at 1860 nM.
In the case of `O=c1[nH]cc(Cc2cccc(OCCCC(F)(F)F)c2)c(=O)[nH]1`, in experiment [1], the IC50 was found to be 13 µM.
Same read-out and setting: the figure for `COc1ccc(Cc2c[nH]c(=O)[nH]c2=O)cc1OC` is 129 µM; for `O=c1[nH]cc(Cc2ccc3c(c2)OCO3)c(=O)[nH]1` it is 13.6 µM.
